Assay results: PMC10840089 (RSC Advances, 2024)
“Also recorded” adds a separate entry of the source.

How the values were obtained:
[1] = molecular target: T1, α-amylase from porcine pancreas (Sus scrofa, UniProt P00690); assay: α-amylase inhibition assay; format: biochemical
T1 sequence (P00690 16-511): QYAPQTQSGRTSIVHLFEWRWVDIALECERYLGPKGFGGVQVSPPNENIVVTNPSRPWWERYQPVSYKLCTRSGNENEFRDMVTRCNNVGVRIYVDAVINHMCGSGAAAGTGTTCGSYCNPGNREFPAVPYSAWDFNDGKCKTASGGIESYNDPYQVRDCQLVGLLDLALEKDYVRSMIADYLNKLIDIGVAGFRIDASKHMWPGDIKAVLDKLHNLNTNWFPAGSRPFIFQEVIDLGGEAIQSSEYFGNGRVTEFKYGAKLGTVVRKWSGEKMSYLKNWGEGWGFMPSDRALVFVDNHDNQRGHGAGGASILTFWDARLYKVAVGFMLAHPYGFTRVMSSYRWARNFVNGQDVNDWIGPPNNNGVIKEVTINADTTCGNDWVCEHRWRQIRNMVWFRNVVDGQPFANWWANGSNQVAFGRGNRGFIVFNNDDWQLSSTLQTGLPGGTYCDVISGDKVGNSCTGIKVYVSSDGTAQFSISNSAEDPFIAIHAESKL

[2] = molecular target: T1, α-amylase from porcine pancreas; assay: α-amylase inhibition kinetics; format: biochemical; settings: for type (mechanism) of α-amylase inhibition: Lineweaver–Burk plot, starch 0.5 to 2.5%
How it was run: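 Porcine pancreatic enzyme (1151 U mg−1 protein) diluted in 0.2 mol L−1 phosphate buffer, pH 6, preincubated with test compound (6.25–50 μM) 5 min at 25 °C. Soluble starch (0.5–2.5%) then added, 10 min at 25 °C. Reducing sugar measured with DNS (boiling water, 15 min) at 540 nm against a glucose standard curve. Inhibition type taken from Lineweaver–Burk plots, Vmax and KM by graph fitting.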

| SMILES | IC50 [1] | type (mechanism) of α-amylase inhibition [2] | Ki [2] |
| --- | --- | --- | --- |
| C=C1CC[C@@H]2C(C)(C)C(=O)CC[C@@]2(C)[C@@H]1COc1ccc2ccc(=O)oc2c1 [Compound 2, 7-(((1R,4aS,8aR)-5,5,8a-trimethyl-2-methylene-6-oxodecahydronaphthalen-1-yl)methoxy)-2H-chromen-2-one] | 25 ± 0.99 µM |  |  |
| C=C1CC[C@@H]2C(C)(C)C(=O)/C(=C/c3ccccc3)C[C@@]2(C)[C@@H]1COc1ccc2ccc(=O)oc2c1 [Compound 3a, 7-(((1R,4aS,8aR)-7-((E)-benzylidene)-5,5,8a-trimethyl-2-methylene-6-oxodecahydronaphthalen-1-yl)methoxy)-2H-chromen-2-one] | 29 ± 0.65 µM |  |  |
| C=C1CC[C@@H]2C(C)(C)C(=O)/C(=C/c3ccc4ccccc4c3)C[C@@]2(C)[C@@H]1COc1ccc2ccc(=O)oc2c1 [Compound 3b, 7-(((1R,4aS,8aR,E)-5,5,8a-trimethyl-2-methylene-7-(naphthalen-2-ylmethylene)-6-oxodecahydronaphthalen-1-yl)methoxy)-2H-chromen-2-one] | 14.4 ± 0.3 µM |  |  |
| C=C1CC[C@@H]2C(C)(C)C(=O)/C(=C/c3ccc(F)cc3)C[C@@]2(C)[C@@H]1COc1ccc2ccc(=O)oc2c1 [Compound 3c, 7-(((1R,4aS,8aR)-7-((E)-4-fluorobenzylidene)-5,5,8a-trimethyl-2-methylene-6-oxodecahydronaphthalen-1-yl)methoxy)-2H-chromen-2-one] | 13.2 ± 0.73 µM |  |  |
| C=C1CC[C@@H]2C(C)(C)C(=O)/C(=C/c3ccc(Cl)cc3)C[C@@]2(C)[C@@H]1COc1ccc2ccc(=O)oc2c1 [Compound 3d, 7-(((1R,4aS,8aR)-7-((E)-4-chlorobenzylidene)-5,5,8a-trimethyl-2-methylene-6-oxodecahydronaphthalen-1-yl)methoxy)-2H-chromen-2-one] | 17.2 ± 0.5 µM |  |  |
| C=C1CC[C@@H]2C(C)(C)C(=O)/C(=C/c3ccc(Br)cc3)C[C@@]2(C)[C@@H]1COc1ccc2ccc(=O)oc2c1 [Compound 3e, 7-(((1R,4aS,8aR)-7-((E)-4-bromobenzylidene)-5,5,8a-trimethyl-2-methylene-6-oxodecahydronaphthalen-1-yl)methoxy)-2H-chromen-2-one] | 15.4 ± 0.29 µM |  |  |
| C=C1CC[C@@H]2C(C)(C)C(=O)/C(=C/c3ccc(C)cc3)C[C@@]2(C)[C@@H]1COc1ccc2ccc(=O)oc2c1 [Compound 3f, 7-(((1R,4aS,8aR)-5,5,8a-trimethyl-7-((E)-4-methylbenzylidene)-2-methylene-6-oxodecahydronaphthalen-1-yl)methoxy)-2H-chromen-2-one] | 22.3 ± 0.9 µM |  |  |
| C=C1CC[C@@H]2C(C)(C)C(=O)/C(=C/c3ccc(C(C)(C)C)cc3)C[C@@]2(C)[C@@H]1COc1ccc2ccc(=O)oc2c1 [Compound 3g, 7-(((1R,4aS,8aR)-7-((E)-4-(tert-butyl)benzylidene)-5,5,8a-trimethyl-2-methylene-6-oxodecahydronaphthalen-1-yl)methoxy)-2H-chromen-2-one] | 22.7 ± 0.86 µM |  |  |
| C=C1CC[C@@H]2C(C)(C)C(=O)/C(=C/c3ccc(OC)cc3)C[C@@]2(C)[C@@H]1COc1ccc2ccc(=O)oc2c1 [Compound 3h, 7-(((1R,4aS,8aR)-7-((E)-4-methoxybenzylidene)-5,5,8a-trimethyl-2-methylene-6-oxodecahydronaphthalen-1-yl)methoxy)-2H-chromen-2-one] | 13.5 ± 0.54 µM |  |  |
| C=C1CC[C@@H]2C(C)(C)C(=O)/C(=C/c3ccccc3OC)C[C@@]2(C)[C@@H]1COc1ccc2ccc(=O)oc2c1 [Compound 3i, 7-(((1R,4aS,8aR)-7-((E)-2-methoxybenzylidene)-5,5,8a-trimethyl-2-methylene-6-oxodecahydronaphthalen-1-yl)methoxy)-2H-chromen-2-one] | 14.5 ± 0.3 µM |  |  |
| C=C1CC[C@@H]2C(C)(C)C(=O)/C(=C/c3ccc(OC)c(OC)c3)C[C@@]2(C)[C@@H]1COc1ccc2ccc(=O)oc2c1 [Compound 3j, 7-(((1R,4aS,8aR)-7-((E)-3,4-dimethoxybenzylidene)-5,5,8a-trimethyl-2-methylene-6-oxodecahydronaphthalen-1-yl)methoxy)-2H-chromen-2-one] | 13 ± 0.96 µM | non-competitive inhibition |  |
| C=C1CC[C@@H]2C(C)(C)C(=O)/C(=C/c3cccc(OC(F)(F)C(F)F)c3)C[C@@]2(C)[C@@H]1COc1ccc2ccc(=O)oc2c1 [Compound 3k, 7-(((1R,4aS,8aR)-5,5,8a-trimethyl-2-methylene-6-oxo-7-((E)-3-(1,1,2,2-tetrafluoroethoxy)benzylidene)decahydronaphthalen-1-yl)methoxy)-2H-chromen-2-one] | 7.24 ± 0.36 µM | mixed competitive-non-competitive inhibitors | 1.02 µM |
| C=C1CC[C@@H]2C(C)(C)C(=O)/C(=C/c3ccc(N(C)C)cc3)C[C@@]2(C)[C@@H]1COc1ccc2ccc(=O)oc2c1 [Compound 3l, 7-(((1R,4aS,8aR)-7-((E)-4-(dimethylamino)benzylidene)-5,5,8a-trimethyl-2-methylene-6-oxodecahydronaphthalen-1-yl)methoxy)-2H-chromen-2-one] | 10.8 ± 0.6 µM | mixed competitive-non-competitive inhibitors |  |
| C=C1CC[C@@H]2C(C)(C)C(=O)/C(=C/c3ccc(N4CCCC4)cc3)C[C@@]2(C)[C@@H]1COc1ccc2ccc(=O)oc2c1 [Compound 3m, 7-(((1R,4aS,8aR)-5,5,8a-trimethyl-2-methylene-6-oxo-7-((E)-4-(pyrrolidin-1-yl)benzylidene)decahydronaphthalen-1-yl)methoxy)-2H-chromen-2-one] | 8.83 ± 0.22 µM | mixed non-competitive-uncompetitive inhibitor; also recorded: mixed non-competitive-uncompetitive inhibition |  |
